High-throughput results from PubChem BioAssay.
Shown are actives, neighbours in structure and some others; about 3.9% of the full set was active somewhere.
FLuc inh counter – counter-screen for luciferase assay inhibitors: firefly luciferase inhibition; P08659; ATPLite firefly luciferase biochemical luminescence, 10 min; inhibition, % at 10 µM; 1.5% of 200,000 active; AID 1006;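 active means inhibition above about 50% when tested at 10 µM, limit read from the data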
NF-kB neuron act – NF-kB expression increase, human neuronal cells | fold change at 12.5 µM | NF-kB reporter expression; active compounds read high | AID 1239 | 1.6% of 190,000 active; in the data active means fold change above about 3.3
STAT1 act – activators of IFN-gamma induced STAT1 signaling | NIH 3T3 STAT1-luciferase reporter, luminescence; 100% = IFN-gamma alone, no compound | activation (% of control), % at 5.5 µM | 2.6% of 200,000 active;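 active means activation above the screen-wide mean activation plus 3 SD, cut at about 130% in these data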;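 further: raw ratio to IFN-gamma control signal so 100% means no change and 0% no light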
FLuc act counter – firefly luciferase counter-screen for stimulation assays | ATPlite luciferase biochemical, luminescence, 10 min; 0 = ATP-free wells, 1 = DMSO control | activation factor at 10 µM | 200,000 tested, under 10 active;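 active means luciferase activation factor, scaled between plate controls, of at least 2 with compound at 10 µM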
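System: luciferase plus luciferin reagent, cell-free; medium: PBS as buffer for the ATP substrate; dosing: test compounds dosed from 2 mM stocks in 100% DMSO; timing: 10 min post-reagent at room temperature; measured by: luminescence measurement of luciferase light output; evaluation: luciferase activation, seen as luminescence increase over controls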
APP 5'UTR act – APP 5'UTR luciferase reporter activation; activation, % at 2 µM; AID 1276; SH-SY5Y APP 5'UTR luciferase reporter, luminescence; zero percent = DMSO vehicle wells; 1% of 190,000 active;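 active means activation above a set limit, based on mean plus 3 SD of controls, cut at about 140% in these data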
Rad51 HR inh – blocks human Rad51 in homologous recombination | hRad51 DNA strand exchange, fluorescence dequenching | inhibition, % at 10 µM | 0.085% of 200,000 active | AID 1385;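 active means inhibition above 40% at the single screening dose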;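 further: 0% = DMSO control wells and 100% = blanks with heterologous ssDNA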
Target sequence (Q06609 whole entry, looked up): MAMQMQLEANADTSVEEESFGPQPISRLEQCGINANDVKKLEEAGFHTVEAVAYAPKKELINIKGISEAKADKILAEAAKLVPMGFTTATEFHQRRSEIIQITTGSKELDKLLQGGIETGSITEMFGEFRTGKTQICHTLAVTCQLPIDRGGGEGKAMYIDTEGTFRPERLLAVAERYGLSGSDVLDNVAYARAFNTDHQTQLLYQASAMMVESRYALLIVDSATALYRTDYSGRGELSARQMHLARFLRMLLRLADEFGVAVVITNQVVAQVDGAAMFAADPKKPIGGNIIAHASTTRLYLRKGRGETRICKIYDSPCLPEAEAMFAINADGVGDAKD
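Read-out basis: percent inhibition relative to plate controls and blanks / Assay system: human Rad51 nucleoprotein filaments preassembled on unlabelled ssDNA / Timing: filaments 15 min 37 °C, then compound 30 min / Control set: per-plate controls and blanks / Technique: fluorescence dequenching at 485/520 nm / Compound: 10 µM final, single point / Also added: Fluorescein- and BHQ1-tagged 47-mer duplex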
Starred values were filed as active, the others as inactive; x = no result given.

SMILES	FLuc inh counter	NF-kB neuron act	STAT1 act	FLuc act counter	APP 5'UTR act	Rad51 HR inh
O=C(OCc1nc2ccccc2s1)c1ccco1	22	1.1	143*	0.8	87	9
O=C1S/C(=C\c2ccc(Cl)cc2)C(=O)N1CCn1cnnn1	-3	1.1	101	1	4	4
C=C(C)C1CC=C(C)/C(=N/NC(=O)c2ccoc2C)C1 (centres undefined)	-4	1.3	138*	1	29	10
Cc1ccc(-c2nc(N/N=C/c3ccncc3)c3ccccc3n2)cc1	98*	2.4	29	0	31	-7
Cc1nc2c3cnn(-c4ccc(C)c(C)c4)c3ncn2n1	7	4.3*	148*	0.9	x	6
C#Cc1ccc([C@H]2C=C(C(=O)Nc3ccccc3)O[C@@H](OCc3ccc(CO)cc3)C2)cc1	x	x	x	x	x	5
CC(C)c1ccc(CNc2ccc([N+](=O)[O-])cn2)cc1	38	2.3	138*	0.6	74	14
Cc1ccc(-n2nc(C)c(Sc3ccccc3[N+](=O)[O-])c2N)cc1	-5	1.1	91	1	18	17
O=[N+]([O-])c1cc(CN(CCO)CCO)ccc1O	x	x	x	x	x	14
CN=c1scc(C)n1/N=C/c1ccc(O)cc1	54*	12*	114	0.5	93	-6
S=C(c1ccc(-c2ccccc2Cl)o1)N1CCCCC1	49	0.95	141*	0.5	88	-2
CCOC(=O)C1CCN(c2ccc(C(N)=O)cc2[N+](=O)[O-])CC1	-5	1.1	98	1	-12	3
COc1ccc(-c2cn3cccnc3n2)cc1NS(=O)(=O)c1ccccc1	10	1	90	0.9	13	x
Cc1ccsc1C=C1C(=O)c2ccccc2C1=O	73*	0.79	105	0.3	11	1
CCN=C1NN=C(c2ccc(C)cc2)CS1	64*	1.6	86	0.4	63	-11
O=C(O)c1ccccc1Nc1ccccc1C(=O)O	-11	1.1	99	1.1	-2	10
Nc1c(Cl)ncnc1N/N=C/c1ccnc2ccccc12	53*	1.1	110	0.5	24	2
COc1ccc(-c2cn3cccnc3n2)cc1F	57*	1.9	112	0.4	14	-4
O=C(NCCN1C(=O)S/C(=C\c2ccc(F)cc2)C1=O)C1CCN(S(=O)(=O)c2cccs2)CC1	2	1	96	1	-9	1
Clc1ccc(-c2csc(N3CCC(c4ccccc4)C3)n2)cc1 (centres undefined)	6	2.4	132*	0.9	10	10
NS(=O)(=O)c1ccc(NCC2COc3ccccc3O2)c([N+](=O)[O-])c1 (centres undefined)	-8	0.99	102	1.1	15	-2
O=C(Cc1ccccc1)Nn1c(O)c(/C=C2\C=Nc3ccccc32)sc1=S	-5	1.1	106	1	-6	-219
Clc1cccc(Nc2nc(-c3cccnc3)cs2)c1	3	2.6	139*	1	76	10
Clc1ccc(-n2cc(COCc3ccccc3)nn2)cc1	28	4.1*	97	0.7	170*	2
Cc1cccnc1NC(=O)Cn1nc(-c2ccccc2)oc1=S	-4	4.2*	117	1	170*	2
SMILES	FLuc inh counter	NF-kB neuron act	STAT1 act	FLuc act counter	APP 5'UTR act	Rad51 HR inh
CCOC(=O)CN1C(=O)S/C(=C/c2cc(C)n(-c3ccccn3)c2C)C1=O	27	2.2	126	0.7	52	-5
CC(O)C(O)C(O)C(O)/C=N/NC(=O)c1ccccc1 (centres undefined)	-1	1.1	129*	1	56	15
CCN(CC)C(=O)CSc1nnc2nnc3cc(OC)ccc3n12	x	x	x	x	x	-44
COC(=O)/C(=C\Nc1cccc(Cl)c1C)c1ncc(C(F)(F)F)cc1Cl	-2	1.3	101	1	8	79*
NNC(=O)c1cc2c(ccc3ccccc32)o1	1	1.2	103	1	3	-13
N#Cc1c(N2CCCC2)ccc(Br)c1Cl	x	x	x	x	x	16
Oc1c(CN2CCOCC2)cc(COCc2ccccc2)c2cccnc12	-5	4.2*	119	1.1	-92	-5
Cc1nc2ccc(NC(=O)c3ccc(Cl)s3)cc2s1	0	2.2	146*	1	111	1
Cc1ccc(C(=O)Nc2nnc(SCC(=O)N3CCCc4ccccc43)s2)cc1	98*	7.1*	82	0	59	7
